Source: ChEMBL document CHEMBL1121504, “Aporphines. 31. Synthesis and antitumor activity of aporphine nitrogen mustards” (1980)

Key:
P388 [1] = experiment: Antitumor activity against intraperitoneally implanted P388 lymphocytic leukemia (P388) system at dose 100 mg/kg; type: functional, Mus musculus; conditions: route intraperitoneal
Outline: (§1)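 P388 lymphocytic leukemia inoculated intraperitoneally and run under standard NCI screening protocols. Each compound was tested at several graded doses in mg/kg. Activity was read out as T/C for each dose, with confirmatory activity judged by the NCI criteria.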

P388 [2] = experiment: (§2) Antitumor activity against intraperitoneally implanted P388 lymphocytic leukemia (P388) system at dose 25 mg/kg; type: functional, Mus musculus; conditions: route intraperitoneal; outline: as §1
P388 [3] = experiment: (§3) Antitumor activity against intraperitoneally implanted P388 lymphocytic leukemia (P388) system at dose 12.5 mg/kg; type: functional, Mus musculus; conditions: route intraperitoneal; outline: as §1
P388 [4] = experiment: (§4) Antitumor activity against intraperitoneally implanted P388 lymphocytic leukemia (P388) system at dose 50 mg/kg; type: functional, Mus musculus; conditions: route intraperitoneal; outline: as §1
P388 [5] = experiment: Antitumor activity against intraperitoneally implanted P388 lymphocytic leukemia (P388) system at dose 18.75 mg/kg; type: functional, Mus musculus; conditions: route intraperitoneal; outline: as §1
P388 [6] = experiment: Antitumor activity against intraperitoneally implanted P388 lymphocytic leukemia (P388) system at dose 9.38 mg/kg; type: functional, Mus musculus; conditions: route intraperitoneal; outline: as §1
P388 [7] = experiment: Antitumor activity against intraperitoneally implanted P388 lymphocytic leukemia (P388) system at dose 37.5 mg/kg; type: functional, Mus musculus; conditions: route intraperitoneal; outline: as §1
P388 [8] = experiment: Antitumor activity against intraperitoneally implanted P388 lymphocytic leukemia (P388) system at dose 105 mg/kg; type: functional, Mus musculus; conditions: route intraperitoneal; outline: as §1
P388 [9] = experiment: Antitumor activity against intraperitoneally implanted P388 lymphocytic leukemia (P388) system at dose 300 mg/kg; type: functional, Mus musculus; conditions: route intraperitoneal; outline: as §1
P388 [10] = experiment: Antitumor activity against intraperitoneally implanted P388 lymphocytic leukemia (P388) system at dose 75 mg/kg; type: functional, Mus musculus; conditions: route intraperitoneal; outline: as §1
[11] = Antitumor activity against intracerebrally implanted ependymoblastoma (EM) tumor system at dose 4 mg/kg; type: functional
Outline: (§5)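 Tumor implanted […] and treated at the listed mg/kg doses under standard NCI protocols. Activity is read out as T/C, the treated-to-control ratio.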

P388 [12] = experiment: Antitumor activity against intraperitoneally implanted P388 lymphocytic leukemia (P388) system at dose 4 mg/kg; type: functional, Mus musculus; conditions: route intraperitoneal
Outline: (§6)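 Murine-screen tumor implanted intraperitoneally and treated at the listed mg/kg doses under standard NCI protocols. Activity is read out as T/C, the treated-to-control ratio.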

[13] = Antitumor activity against intraperitoneally implanted colon 26 (C26) […] system at dose 32 mg/kg; type: functional, Mus musculus; conditions: route intraperitoneal; outline: as §6
[14] = Antitumor activity against intracerebrally implanted ependymoblastoma (EM) tumor system at dose 0.5 mg/kg; type: functional; outline: as §5
B16 [15] = experiment: Antitumor activity against intraperitoneally implanted B16 melanoma tumor system at dose 2 mg/kg; type: functional, Mus musculus; conditions: route intraperitoneal; outline: as §6
P388 [16] = experiment: Antitumor activity against intracerebrally implanted lymphocytic leukemia (P388) system at dose 8 mg/kg; type: functional, Mus musculus
[17] = Antitumor activity against intracerebrally implanted ependymoblastoma (EM) tumor system at dose 0.25 mg/kg; type: functional; outline: as §5
B16 [18] = experiment: Antitumor activity against intraperitoneally implanted B16 melanoma tumor system at dose 8 mg/kg; type: functional, Mus musculus; conditions: route intraperitoneal; outline: as §6
B16 [19] = experiment: Antitumor activity against intraperitoneally implanted B16 melanoma tumor system at dose 32 mg/kg; type: functional, Mus musculus; conditions: route intraperitoneal; outline: as §6
B16 [20] = experiment: Antitumor activity against intraperitoneally implanted B16 melanoma tumor system at dose 16 mg/kg; type: functional, Mus musculus; conditions: route intraperitoneal; outline: as §6
P388 [21] = experiment: Antitumor activity against intraperitoneally implanted P388 lymphocytic leukemia (P388) system at dose 16 mg/kg; type: functional, Mus musculus; conditions: route intraperitoneal; outline: as §6
[22] = Antitumor activity against intraperitoneally implanted colon 26 (C26) […] system at dose 16 mg/kg; type: functional, Mus musculus; conditions: route intraperitoneal; outline: as §6
P388 [23] = experiment: Antitumor activity against intracerebrally implanted lymphocytic leukemia (P388) system at dose 16 mg/kg; type: functional, Mus musculus
[24] = Antitumor activity against intracerebrally implanted ependymoblastoma (EM) tumor system at dose 2 mg/kg; type: functional; outline: as §5
[25] = Antitumor activity against intraperitoneally implanted colon 26 (C26) […] system at dose 4 mg/kg; type: functional, Mus musculus; conditions: route intraperitoneal; outline: as §6
P388 [26] = experiment: Antitumor activity against intraperitoneally implanted P388 lymphocytic leukemia (P388) system at dose 8 mg/kg; type: functional, Mus musculus; conditions: route intraperitoneal; outline: as §6
B16 [27] = experiment: Antitumor activity against intraperitoneally implanted B16 melanoma tumor system at dose 4 mg/kg; type: functional, Mus musculus; conditions: route intraperitoneal; outline: as §6
[28] = Antitumor activity against intraperitoneally implanted colon 26 (C26) […] system at dose 8 mg/kg; type: functional, Mus musculus; conditions: route intraperitoneal; outline: as §6
[29] = Antitumor activity against intracerebrally implanted ependymoblastoma (EM) tumor system at dose 1 mg/kg; type: functional; outline: as §5
P388 [30] = experiment: as §2; type: functional, Mus musculus; conditions: route intraperitoneal; outline: as §6; remark: listed apart in the source
P388 [31] = experiment: Antitumor activity against intraperitoneally implanted P388 lymphocytic leukemia (P388) system at dose 6.25 mg/kg; type: functional, Mus musculus; conditions: route intraperitoneal; outline: as §6
P388 [32] = experiment: Antitumor activity against intraperitoneally implanted P388 lymphocytic leukemia (P388) system at dose 3.13 mg/kg; type: functional, Mus musculus; conditions: route intraperitoneal; outline: as §6
B16 [33] = experiment: Antitumor activity against B16 melanoma tumor system at dose 6.25 mg/kg; type: functional, Mus musculus
Outline: (§7)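 B16 melanocarcinoma assay run at the listed mg/kg doses under standard NCI protocols. Activity is read out as T/C, the treated-to-control ratio.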

B16 [34] = experiment: Antitumor activity against B16 melanoma tumor system at dose 1.56 mg/kg; type: functional, Mus musculus; outline: as §7
B16 [35] = experiment: Antitumor activity against B16 melanoma tumor system at dose 25 mg/kg; type: functional, Mus musculus; outline: as §7
P388 [36] = experiment: as §4; type: functional, Mus musculus; conditions: route intraperitoneal; outline: as §6; remark: listed apart in the source
B16 [37] = experiment: Antitumor activity against B16 melanoma tumor system at dose 3.13 mg/kg; type: functional, Mus musculus; outline: as §7
B16 [38] = experiment: Antitumor activity against B16 melanoma tumor system at dose 12.5 mg/kg; type: functional, Mus musculus; outline: as §7
P388 [39] = experiment: as §3; type: functional, Mus musculus; conditions: route intraperitoneal; outline: as §6; remark: listed apart in the source
B16 [40] = experiment: Antitumor activity against B16 melanoma tumor system at dose 50 mg/kg; type: functional, Mus musculus; outline: as §7

With `COc1ccc2c(c1O)-c1cccc3c1C(C2)N(CCOCCCl)CC3` (stereo not given) the T/C (P388 [1]) was 104, the T/C (P388 [2]) was 107 and the T/C (P388 [3]) was 99. For the same compound, the T/C (P388 [4]) was 101.
`COc1ccc2c(c1O)-c1cccc3c1C(C2)N(CCOC(=O)NCCCl)CC3` (stereo not given) gave a T/C (P388 [5]) of 99, a T/C (P388 [6]) of 101 and a T/C (P388 [7]) of 97. The T/C (P388 [8]) was 99, the T/C (P388 [9]) was 105 and the T/C (P388 [10]) was 99.
Work on `COc1ccc2c(c1O)-c1cccc3c1C(C2)N(CCCl)CC3` (stereo not given) yielded a T/C [11] of 104, a T/C (P388 [12]) of 151 and a T/C [13] of 124. For the same compound, the T/C [14] was 100, the T/C (B16 [15]) was 100 and the T/C (P388 [16]) was 96. It also gave a T/C [17] of 105, a T/C (B16 [18]) of 102 and a T/C (B16 [19]) of 103. For the same compound, the T/C (B16 [20]) was 106, the T/C (P388 [21]) was 128 and the T/C [22] was 108. The T/C (P388 [23]) was 107, the T/C [24] was 99 and the T/C [25] was 107. The T/C (P388 [26]) was 114, the T/C (B16 [27]) was 106 and the T/C [28] was 119. The T/C [29] was 96.
For `COc1ccc2c(c1OC(C)=O)-c1cc(OC(C)=O)cc3c1C(C2)N(C(=O)CN(CCCl)CCCl)CC3` (stereo not given), the T/C (P388 [30]) was 185, the T/C (P388 [31]) was 150 and the T/C (P388 [32]) was 138. It also gave a T/C (B16 [33]) of 159, a T/C (B16 [34]) of 120 and a T/C (B16 [35]) of 150. The T/C (P388 [36]) was 95, the T/C (B16 [37]) was 120 and the T/C (B16 [38]) was 150. For the same compound, the T/C (P388 [39]) was 170 and the T/C (B16 [40]) was 170.
